Assay results reported in ChEMBL document CHEMBL1817668, “Synthesis of 6-[¹⁸F]fluoro-PBR28, a novel radiotracer for imaging the TSPO 18 kDa with PET” (Bioorg Med Chem Lett, 2011).
The source made the active and inactive calls. The rule behind the calls is not given here.

What was measured:
C6 = experiment: Induction of pregnenolone synthesis in rat C6 cells at 40 uM after 2 hrs by ELISA relative to control; format: functional
Summary of the method: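 Rat C6 glioma cells were exposed to ligand at 40 μM. Released pregnenolone was measured by competitive ELISA and expressed as % above control. Mean ± SEM of at least three independent experiments.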

Rattus norvegicus [1] = species: Rattus norvegicus; experiment: Ex vivo binding affinity to TSPO in AMPA lesioned rat assessed as increase in ipsi to contralateral ratio by auto radiography; format: functional, organism-based
Striatum [2] = experiment: Drug uptake in rat striatum after 1-2 mins post injection; format: ADME, tissue-based; conditions: in vivo
Striatum [3] = experiment: Drug uptake in AMPA lesioned rat striatum after 1-2 mins post injection; format: ADME, tissue-based; conditions: in vivo
Translocator protein [4] = biological target: T1, Translocator protein (Rattus norvegicus, UniProt P16257); experiment: Displacement of [3H]PK11195 from TSPO in rat kidney mitochondrial fraction; format: tissue-based
T1 sequence (P16257 whole entry, looked up): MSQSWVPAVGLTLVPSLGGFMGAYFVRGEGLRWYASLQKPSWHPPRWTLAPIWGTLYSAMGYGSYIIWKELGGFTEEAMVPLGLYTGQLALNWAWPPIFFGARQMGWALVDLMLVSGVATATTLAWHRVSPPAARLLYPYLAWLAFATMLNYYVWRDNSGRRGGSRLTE

Translocator protein [5] = biological target: Translocator protein (Homo sapiens, UniProt P30536); experiment: Displacement of [3H]PK11195 from TSPO in human HEK293 mitochondrial fraction
Translocator protein (Homo sapiens, UniProt P30536), sequence (P30536 whole entry): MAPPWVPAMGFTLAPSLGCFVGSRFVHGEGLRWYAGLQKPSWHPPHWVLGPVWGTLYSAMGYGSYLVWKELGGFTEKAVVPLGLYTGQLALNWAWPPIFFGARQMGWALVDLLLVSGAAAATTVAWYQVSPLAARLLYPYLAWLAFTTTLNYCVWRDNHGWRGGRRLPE

Translocator protein [6] = biological target: T1, Translocator protein; experiment: Displacement of [3H]PK11195 from TSPO in rat heart membrane homogenate; format: cell membranes
Rattus norvegicus [7] = species: Rattus norvegicus; experiment: Displacement of [3H]Flunitrazepam from CBR in rat cerebral cortex at 0.1 uM; format: tissue-based
Summary of the method: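 Competition binding against [3H]flunitrazepam, a reference central benzodiazepine receptor ligand, in a rat cerebral cortex homogenate screen. […]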

[8] = Octanol-buffer partition coefficient, log D of the compound at pH 7.4 by shake flask method; format: physicochemical
Summary of the method: (§1)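 Shake-flask partition of the [18F]-labelled radioligand. Log D7.4 was measured between n-octanol and buffer pH 7.4, and log P between n-octanol and water.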

Brain = experiment: Ratio of drug uptake in ipsi to contralateral side of AMPA lesioned rat brain after 60 mins post injection; format: ADME, tissue-based; conditions: in vivo, 1 h
Summary of the method: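 MicroPET imaging of rats with AMPA-induced brain lesions after injection of the fluorine-18-labelled radiotracer. Uptake in the lesioned (ipsilateral) striatal area is compared with the corresponding area of the intact contralateral hemisphere at 60 min post-injection. Time-activity curves are followed for lesioned and non-lesioned striatum over the scan.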

[9] = Octanol-water partition coefficient, log P of the compound by shake flask method; format: physicochemical; summary of the method: as §1

For CCC(C)N(C)C(=O)c1cc2ccccc2c(-c2ccccc2Cl)n1 (configuration not stated) [PK-11195], the Activity (C6) was 37% and the Activity (Rattus norvegicus [1]) was “inactive”.

With CCOC(=O)c1ncn2c1CN(C)C(=O)c1cc(F)ccc1-2 the Activity (Rattus norvegicus [1]) was “Active”.

With CCC(C)N([11CH3])C(=O)c1cc2ccccc2c(-c2ccccc2Cl)n1 (configuration not stated) the Drug uptake (Striatum [2]) was “Active” and the Drug uptake (Striatum [3]) was “Active”.

COc1ccccc1CN(C(C)=O)c1cnc(F)cc1Oc1ccccc1 showed an Activity (C6) of 16.45%, a Ki (Translocator protein [4]) of 3.9 nM and a Ki (Translocator protein [5]) of 1.19 nM. The Ki (Translocator protein [6]) was 0.44 nM, the Activity (Rattus norvegicus [1]) was “inactive” and the Activity (Rattus norvegicus [1]; tested as the 18F-labelled form) was “Active”. It also gave an Activity (Rattus norvegicus [7]) of under 10%.

With COc1ccccc1CN(C(C)=O)c1cnc([18F])cc1Oc1ccccc1 the Drug uptake (Striatum [2]) was “Active”, the logD [8] was 2.82 and the Drug uptake (Striatum [3]) was “Active”. The Ratio (Brain) was 2.2 and the logP [9] was 2.77.
